Measured values from paper PMC9652259 (Clinical Pharmacokinetics, 2022).

Columns and labels:
[1] = Four phase I DDI studies overall; type: in vivo, human
Method in brief: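 Across four crossover studies, healthy subjects received a single 600 mg oral dose fasted. Tmax came from plasma LC-MS/MS profiles, with BLQ values set to zero or missing by position. Safety covered adverse events, physical examination, vital signs, 12-lead ECG and laboratory tests. The investigator graded severity and causality. Analysis was descriptive over all subjects dosed at least once.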

CYP3A4 = CYP3A4 (Homo sapiens, UniProt P08684); assay: In vitro mechanism-based inactivation of CYP3A4; type: biochemical
UGT1A4 = target: T1, UGT1A4 (Homo sapiens, UniProt P22310); assay: UGT substrate / metabolite formation; type: in vitro ADME; details: generates ZAAD-1006a
T1 sequence (P22310 29-534): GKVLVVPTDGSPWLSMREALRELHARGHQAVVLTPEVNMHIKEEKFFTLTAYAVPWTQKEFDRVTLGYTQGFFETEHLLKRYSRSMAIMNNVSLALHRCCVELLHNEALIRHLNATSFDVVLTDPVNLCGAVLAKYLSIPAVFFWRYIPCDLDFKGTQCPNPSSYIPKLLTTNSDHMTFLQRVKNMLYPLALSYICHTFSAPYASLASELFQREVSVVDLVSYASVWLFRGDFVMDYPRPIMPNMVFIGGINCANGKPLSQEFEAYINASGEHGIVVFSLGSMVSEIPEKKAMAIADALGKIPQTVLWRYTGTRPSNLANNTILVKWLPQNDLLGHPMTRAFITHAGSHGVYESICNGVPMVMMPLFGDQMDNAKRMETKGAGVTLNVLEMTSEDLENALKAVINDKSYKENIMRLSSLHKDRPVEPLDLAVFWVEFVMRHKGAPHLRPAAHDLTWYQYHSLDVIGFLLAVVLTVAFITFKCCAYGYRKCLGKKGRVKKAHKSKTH

OAT1 = target: T2, OAT1 (Homo sapiens, UniProt Q4U2R8); assay: In vitro OAT1 substrate assessment; type: in vitro ADME; details: in vitro data
T2 sequence (Q4U2R8 1-563): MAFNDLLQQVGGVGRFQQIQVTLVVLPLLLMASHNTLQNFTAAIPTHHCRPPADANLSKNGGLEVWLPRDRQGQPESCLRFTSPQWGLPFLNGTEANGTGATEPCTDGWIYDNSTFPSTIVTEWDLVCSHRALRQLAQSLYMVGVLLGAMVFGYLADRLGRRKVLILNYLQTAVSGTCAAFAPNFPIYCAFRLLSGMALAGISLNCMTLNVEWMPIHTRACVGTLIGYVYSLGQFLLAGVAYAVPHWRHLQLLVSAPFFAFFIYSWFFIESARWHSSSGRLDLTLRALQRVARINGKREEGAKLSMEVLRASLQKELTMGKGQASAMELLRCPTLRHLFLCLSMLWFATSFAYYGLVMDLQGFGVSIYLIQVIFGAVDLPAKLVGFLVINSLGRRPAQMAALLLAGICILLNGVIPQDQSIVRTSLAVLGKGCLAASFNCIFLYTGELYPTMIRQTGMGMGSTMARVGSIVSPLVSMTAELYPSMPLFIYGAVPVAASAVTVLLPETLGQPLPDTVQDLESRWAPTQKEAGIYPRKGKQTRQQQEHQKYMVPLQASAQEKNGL

[2] = target: cytochrome P450 (CYP) 3A4 (Homo sapiens, UniProt P08684); assay: In vitro metabolism: enzyme responsible; type: in vitro ADME; details: in vitro studies
Solubility versus pH = type: physicochemical; details: dependence on pH
Esomeprazole = type: in vivo, human; details: for AUC(0-inf) / Cmax: human, plasma, oral, Geometric LS mean, ANOVA
Method in brief: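 Healthy adults (18–60 y, BMI 18–30 kg/m2) in an open-label randomized two-period crossover with a 10-day washout. Single 600 mg oral dose (3 × 200 mg capsules) alone or with esomeprazole 40 mg, fasted at least 8–10 h plus 4 h post-dose. Plasma was assayed by LC-MS/MS (30–3750 ng/mL). ANOVA on ln Cmax/AUC∞ gave 90% CIs of geometric LS mean ratios.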

Itraconazole = type: in vivo, human
Method in brief: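 Healthy adults (18–60 y) in a two-treatment crossover with a 10-day washout. Single 600 mg oral dose given alone or with itraconazole 200 mg oral solution, with overnight fast (at least 8–10 h) and 4 h post-dose fast. Sampling extended to 312 h. Plasma was quantified by validated LC-MS/MS. ANOVA of log-transformed Cmax and AUC∞ gave two-sided 90% CIs of geometric LS mean ratios.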

Rifampin = type: in vivo, human
Method in brief: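 Crossover in healthy adults (18–60 y, BMI 18–30 kg/m2) with a 10-day washout. Single oral 600 mg dose given alone or with rifampin 600 mg (2 × 300 mg capsules), taken with 240 mL water after at least 8–10 h fasting and 4 h further fasting. Plasma was measured by LC-MS/MS (30–3750 ng/mL). ANOVA (treatment, period, sequence, subject within sequence) on log Cmax/AUC∞ gave 90% CIs.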

Probenecid = type: in vivo, human
Method in brief: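 Two-treatment crossover in healthy subjects (18–60 y, BMI 18–32 kg/m2) with a 17-day washout. A 600 mg oral capsule dose was given alone or with probenecid 500 mg tablet, after fasting at least 8–10 h and for 4 h post-dose. Plasma was collected through 312 h and measured by LC-MS/MS. Ratios came from ANOVA of ln-transformed Cmax and AUC∞ with 90% CIs.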

[3] = co-administration with probenecid, healthy subjects ref 12; cited from earlier work
[4] = co-administered with esomeprazole vs alone
[5] = pexidartinib + esomeprazole vs pexidartinib alone
[6] = co-administered with itraconazole vs alone
[7] = pexidartinib + itraconazole vs pexidartinib alone
[8] = co-administered with rifampin vs alone
[9] = pexidartinib + rifampin vs pexidartinib alone
[10] = pexidartinib + probenecid vs pexidartinib alone

Chain of CYP3A4 (P08684 whole entry): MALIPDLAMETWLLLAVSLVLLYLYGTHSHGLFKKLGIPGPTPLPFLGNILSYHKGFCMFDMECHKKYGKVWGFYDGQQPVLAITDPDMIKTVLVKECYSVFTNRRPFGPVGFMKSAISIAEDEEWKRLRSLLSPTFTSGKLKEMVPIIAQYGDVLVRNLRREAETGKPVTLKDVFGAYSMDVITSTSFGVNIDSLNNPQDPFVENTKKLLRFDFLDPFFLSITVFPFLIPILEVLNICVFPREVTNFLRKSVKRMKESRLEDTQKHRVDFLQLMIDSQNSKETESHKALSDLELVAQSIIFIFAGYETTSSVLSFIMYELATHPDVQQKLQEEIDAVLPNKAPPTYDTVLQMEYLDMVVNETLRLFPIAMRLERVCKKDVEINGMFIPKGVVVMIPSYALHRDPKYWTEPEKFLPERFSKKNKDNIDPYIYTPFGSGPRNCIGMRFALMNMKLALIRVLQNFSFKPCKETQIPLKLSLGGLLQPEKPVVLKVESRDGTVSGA
Chain of cytochrome P450 (CYP) 3A4 (P08684 whole entry): as above

Structure (SMILES): FC(F)(F)c1ccc(CNc2ccc(Cc3c[nH]c4ncc(Cl)cc34)cn2)cn1 [Pexidartinib]
- severity of treatment-emergent adverse events (TEAEs) ([1]; all four studies): grade 1 or 2
- Tmax ([1]; human, plasma, oral): 2 to 3 h
- KI (inactivation) (CYP3A4): 4.01 µM
- kinact (CYP3A4): 0.000377 s⁻¹
- UGT1A4 substrate (UGT1A4): substrate of the UGT1A4 enzyme
- substrate for OAT1 (OAT1): not a substrate for OAT1
- enzyme responsible for metabolism [2]: cytochrome P450 (CYP) 3A4 as the main enzyme
- solubility (Solubility versus pH): decreases as pH increases
- decrease in AUC∞ (Esomeprazole; [4]): ~47%
- decrease in Cmax (Esomeprazole; [4]): approximately 55%
- AUC(0-inf) (Esomeprazole; 600 mg, pexidartinib alone): 104000 ng·h/mL
- Cmax (Esomeprazole; 600 mg, pexidartinib alone): 6430 ng/mL
- AUC(0-inf) (Esomeprazole; pexidartinib + esomeprazole): 55400 ng·h/mL
- Cmax (Esomeprazole; pexidartinib + esomeprazole): 2920 ng/mL
- AUC∞, Geometric LS mean ratio (90% CI) (Esomeprazole; [5]): 53.1 (47.4–59.3) %
- Cmax, Geometric LS mean ratio (90% CI) (Esomeprazole; [5]): 45.4 (36.8–55.9) %
- subjects who experienced a TEAE (Itraconazole; N = 16): nine
- increase in AUC∞ (Itraconazole; [6]): ~73%
- increase in Cmax (Itraconazole; [6]): approximately 48%
- AUC∞, Geometric LS mean ratio (90% CI) (Itraconazole; [7]): 173.0 (160.7–186.3) %
- Cmax, Geometric LS mean ratio (90% CI) (Itraconazole; [7]): 148.3 (127.8–172.0) %
- subjects with TEAE assessed as related to the study drug (Itraconazole; pexidartinib or itraconazole): seven
- decrease in AUC∞ (Rifampin; [8]): ~63%
- decrease in Cmax (Rifampin; [8]): approximately 33%
- subjects who experienced a TEAE (Rifampin; grade 1 diarrhea): single
- AUC∞, Geometric LS mean ratio (90% CI) (Rifampin; [9]): 37.0 (30.6–44.8) %
- Cmax, Geometric LS mean ratio (90% CI) (Rifampin; [9]): 67.1 (53.1–84.8) %
- subjects who experienced a TEAE (Probenecid; N = 16): Eight
- effect on Cmax (Probenecid; co-administered with probenecid vs alone): unchanged
- subjects with TEAE considered study drug related (Probenecid; in vivo): four
- AUC∞, Geometric LS mean ratio (90% CI) (Probenecid; [10]): 159.8 (143.4–178.0) %
- Cmax, Geometric LS mean ratio (90% CI) (Probenecid; [10]): 105.8 (92.4–121.0) %

Structure (SMILES): CCCc1nc(C(C)(C)O)c(C(=O)O)n1Cc1ccc(-c2ccccc2-c2nnn[nH]2)cc1 [olmesartan]
- increase in AUC [3]: approximately 50%
